Key:
[1] = folding enthalpy; higher = less favourable; fluorescence melt of hairpins on a sequencing array, two-state fit; conditions: sodium 0.088 M
Summary of the method: (§1)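 Folding enthalpy and melting temperature come from bootstrapped two-state fits to Cy3 fluorescence of library hairpins carrying annealed Cy3 and quencher oligos on a sequenced MiSeq flow cell. Imaging was done in 50 mM Na-HEPES pH 8.0, 25 mM NaCl, stepping by 2.5 °C up to 60 °C, and signals were normalised to pre-quench Cy3 and to control constructs. Results of four replicates were combined by inverse variance, and fitted temperatures were raised by 9.35 °C to match UV melts.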

[2] = melting temperature; fluorescence melt of hairpins on a sequencing array, two-state fit, raised by 9.35 °C to match UV melts; conditions: sodium 0.088 M
Summary of the method: as §1

Row | Sequence | folding enthalpy [1] [kcal/mol] | Tm [2] [°C]
1 | GCGAGGGCGAAAGCCCGC (((..(((....)))))) | -8.66 | 59.5
2 | GCGAGGTATCGC ((((....)))) | -21.6 | 55.6
3 | GCGAGGTCTCGC ((((....)))) | -22 | 54.9
4 | GCGAGTACGAAAGTACGC (((..(((....)))))) | -12 | 53.1
5 | GCGAGTAGTCGC ((((....)))) | -19.9 | 54.3
6 | GCGAGTCATCGC ((((....)))) | -24.8 | 67.8
7 | GCGAGTGGAAACGCTCGC (((((.(....).))))) | -46 | 64
8 | GCGAGTGTTCGC ((((....)))) | -14.4 | 49
9 | GCGAGTTATCGC ((((....)))) | -24 | 57.6
10 | GCGAGTTCTCGC ((((....)))) | -25.6 | 56.2
11 | GCGATACGAAAGTACCGC (((.(((....))).))) | -43.2 | 54.2
12 | GCGATACGAAAGTACGC (((.(((....)))))) | -29.6 | 55.4
13 | GCGATAGAAATATCGC ((((((....)))))) | -41.7 | 58.3
14 | GCGATAGCGAAAGCTCGC (((..(((....)))))) | -18.5 | 51.5
15 | GCGATAGGAAACCATCGC (((((.(....).))))) | -34.5 | 50.1
16 | GCGATAGGAAACTACCGC (((.(((....))).))) | -28.5 | 44.7
17 | GCGATAGGAAACTATCGC (((((((....))))))) | -57.2 | 65.9
18 | GCGATCACGAAAGTGCGC (((..(((....)))))) | -20.9 | 48.7
19 | GCGATCCCTCGC ((((....)))) | -24.1 | 49.8
20 | GCGATCCGAAAGGACGC (((.(((....)))))) | -37.7 | 61.3
21 | GCGATCCGTCGC ((((....)))) | -24.6 | 51.6
22 | GCGATCGAAAGATATCGC ((((((....)))..))) | -29.2 | 47
23 | GCGATCGAAAGATTCGC ((((((....))).))) | -45.1 | 53.5
24 | GCGATCGATCGC ((((....)))) | -41.2 | 56.5

Row | Sequence | folding enthalpy [1] [kcal/mol] | Tm [2] [°C]
25 | GCGATCGCGAAAGCGCGC (((..(((....)))))) | -15.4 | 55.2
26 | GCGATCGGAAACAATCGC (((((.(....).))))) | -37.6 | 48.1
27 | GCGATCGGAAACGGTTGC ((.(.((....)).).)) | -29.6 | 44.9
28 | GCGATCGTTCGC ((((....)))) | -29 | 50.4
29 | GCGATCTCTCGC ((((....)))) | -31.1 | 47.9
30 | GCGATGCGAAAGCACAGC ((..(((....)))..)) | -19.2 | 52
31 | GCGATGCGAAAGCCTTGC ((.(.((....)).).)) | -25.4 | 36.3
32 | GCGATGCGAAAGCGTAGC ((.(.((....)).).)) | -24.6 | 54.8
33 | GCGATGCGAAAGCGTGGC ((.(.((....)).).)) | -21.6 | 54.7
34 | GCGATGCTCGC ((((...)))) | -14.1 | 54.9
35 | GCGATGTATCGC ((((....)))) | -28.2 | 56.7
36 | GCGATTACTCGC ((((....)))) | -23.7 | 49.3
37 | GCGATTCCTCGC ((((....)))) | -22.4 | 49.5
38 | GCGATTCTCGC ((((...)))) | -21.7 | 52
39 | GCGATTTATCGC ((((....)))) | -28.4 | 68.7
40 | GCGATTTGTCGC ((((....)))) | -23.5 | 54
41 | GCGATTTTTCGC ((((....)))) | -27.2 | 53.1
42 | GCGCAACGAAAGTTACGC (((.(((....))).))) | -44.9 | 57.5
43 | GCGCAACGAAAGTTCCGC (((.(((....))).))) | -30.5 | 49.3
44 | GCGCAACGAAAGTTTCGC (((.(((....))).))) | -43 | 52.9
45 | GCGCACCGAAAGGTACGC (((.(((....))).))) | -42.3 | 64.3
46 | GCGCACCGAAAGGTCCGC (((.(((....))).))) | -37.8 | 55.6
47 | GCGCACGAAAGTGACGC ((((((....))).))) | -24 | 63.3
48 | GCGCACGAAAGTGGCCGC ((((((....)))..))) | -19.4 | 54.1

Row | Sequence | folding enthalpy [1] [kcal/mol] | Tm [2] [°C]
49 | GCGCACGAAAGTGTACGC ((((((....)))..))) | -23.8 | 53.5
50 | GCGCACGGAAACATGCGC (((((.(....).))))) | -37.5 | 59
51 | GCGCACTCGAAAGAGCGC (((..(((....)))))) | -23.6 | 57.1
52 | GCGCAGCGAAAGCCACGC (((..((....))..))) | -9.86 | 42.4
53 | GCGCAGCGAAAGCCGTGC ((.(.((....)).).)) | -9.79 | 46.2
54 | GCGCAGCGAAAGCGGTGC ((.(.((....)).).)) | -16.5 | 61.5
55 | GCGCAGCGAAAGCTTCGC (((.(((....))).))) | -36.1 | 51.4
56 | GCGCAGGGAAACCCGCAC (.((.((....)).)).) | -17 | 37
57 | GCGCATCGAAAGATACGC (((.(((....))).))) | -38.6 | 54.5
58 | GCGCATGGAAACACGCGC ((((.((....)).)))) | -40.4 | 56.1
59 | GCGCATGGAAACATGCAC (.(((((....))))).) | -12.5 | 47.1
60 | GCGCATGGAAACGTGCGC (((((.(....).))))) | -41 | 66.6
61 | GCGCCACGAAAGTGTCGC (((.(((....))).))) | -41.7 | 63.3
62 | GCGCCAGCGAAAGCTCGC (((..(((....)))))) | -8.39 | 45
63 | GCGCCAGGAAACCAGCGC ((((..(....)..)))) | -26.4 | 51.4
64 | GCGCCAGGAAACCGGCAC (.(((.(....).))).) | -16.6 | 37.4
65 | GCGCCCGAAAGGGCCGC ((((((....))).))) | -11.5 | 68
66 | GCGCCCGAAAGGGTCCGC ((((((....)))..))) | -14.8 | 56.2
67 | GCGCCCGAAAGGGTTCGC ((((((....)))..))) | -17.7 | 54.6
68 | GCGCCCTCGAAAGAGCGC (((..(((....)))))) | -32 | 54.3
69 | GCGCCGCGAAAGCAGTGC ((.(.((....)).).)) | -19.4 | 53.5
70 | GCGCCGCGAAAGCATCGC (((..((....))..))) | -17 | 51.2
71 | GCGCCGCGAAAGCGTGGC ((..(((....)))..)) | -14.9 | 51.7
72 | GCGCCGCGAAAGCTTCGC (((..((....))..))) | -15.6 | 54.7

Row | Sequence | folding enthalpy [1] [kcal/mol] | Tm [2] [°C]
73 | GCGCCGGGAAACCGGCAC (.(((((....))))).) | -8.63 | 53.4
74 | GCGCCTACGAAAGTACGC (((..(((....)))))) | -27.8 | 42
75 | GCGCCTCGAAAGAGCGC (((.(((....)))))) | -35.9 | 67.4
76 | GCGCCTGGAAACAGGTGC ((.((((....)))).)) | -46.6 | 64.2
77 | GCGCCTGGAAACGGGTGC ((.((.(....).)).)) | -46.3 | 52.3
78 | GCGCGAGGAAACTCACGC (((.(((....))).))) | -38.2 | 53.8
79 | GCGCGCGAAAGCGACCGC ((((((....)))..))) | -16.8 | 54.3
80 | GCGCGCGGAAACGCACGC (((.(((....))).))) | -32.6 | 67.8
81 | GCGCGCGGAAACGCGCAC (.(((((....))))).) | -7.45 | 65.3
82 | GCGCGGCGAAAGCCCTGC ((..(((....)))..)) | -13.5 | 50.1
83 | GCGCGGCGAAAGCCTAGC ((..(((....)))..)) | -26.9 | 61.1
84 | GCGCGGCGAAAGCGTCGC (((..((....))..))) | -19.8 | 63.2
85 | GCGCGGCGAAAGCTACGC (((..((....))..))) | -19.8 | 64.1
86 | GCGCGGCGAAAGCTCCGC (((..((....))..))) | -20.3 | 58.3
87 | GCGCGTCCGAAAGGACGC (((..(((....)))))) | -5.6 | 67.3
88 | GCGCGTGGAAACGTGCGC ((((..(....)..)))) | -40.5 | 64.7
89 | GCGCTAACGAAAGTTCGC (((..(((....)))))) | -21.8 | 45.4
90 | GCGCTACGAAAGTATCGC (((.(((....))).))) | -42.1 | 53.9
91 | GCGCTCCGAAAGGACGC (((.(((....)))))) | -33.6 | 60
92 | GCGCTCGAAAGAGGCGC ((((((....))).))) | -29.2 | 67.4
93 | GCGCTCGAAAGAGGTCGC ((((((....)))..))) | -25.2 | 47.9
94 | GCGCTGCGAAAGCACAGC ((..(((....)))..)) | -17.6 | 49.9

— the array DNA melting data of Ke et al. (doi:10.1101/2024.01.08.574731)
